Here are results for 6 compounds from BindingDB's records for doi:10.1016/j.bmc.2013.06.068 (University of Maryland, 2013).

For experiment [1], the target named is Sigma non-opioid intracellular receptor 1 (Rattus norvegicus, UniProt Q9R0C9). In words: Displacement of [3H](+)-pentazocine from sigma 1 receptor in rat brain homogenates after 120 mins by liquid scintillation counting. The method in brief:
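σ1 sites labelled with 5 nM [3H](+)-pentazocine in rat brain homogenate; nonspecific binding defined with 10 μM haloperidol. Up to 12 competitor concentrations, incubated 120 min at 25 °C. Terminated by vacuum filtration onto PEI-soaked GF/B filters, bound radioactivity counted by liquid scintillation. Ki obtained by Cheng–Prusoff.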
In general terms: In a radioligand displacement assay an active substance lowers the binding of a labelled ligand.

Experiment [2] addresses Kappa-type opioid receptor (Homo sapiens, UniProt P41145). The experiment can be described thus: Displacement of [3H]U69,593 from human kappa opioid receptor expressed in CHO cells after 120 mins by liquid scintillation counting. The method in brief:
(§1)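 Membranes from CHO cells stably expressing human μ, δ or κ opioid receptor. Radioligands: μ 1.3 nM [3H]DAMGO, δ 1.2 nM [3H]DPDPE, κ 1.7 nM [3H]U69,593; nonspecific with 1 μM of the matching unlabelled ligand.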

In experiment [3] the target is Delta-type opioid receptor (Homo sapiens, UniProt P41143). The experiment can be described thus: Displacement of [3H]DPDPE from human delta opioid receptor expressed in CHO cells after 120 mins by liquid scintillation counting. The method in brief:
as §1

Another experiment has as its target Mu-type opioid receptor (Homo sapiens, UniProt P35372). The experiment can be described thus: Displacement of [3H]DAMGO from human mu opioid receptor expressed in CHO cells after 120 mins by liquid scintillation counting. The method in brief: as §1

Delta-type opioid receptor, sequence (P41143 whole entry): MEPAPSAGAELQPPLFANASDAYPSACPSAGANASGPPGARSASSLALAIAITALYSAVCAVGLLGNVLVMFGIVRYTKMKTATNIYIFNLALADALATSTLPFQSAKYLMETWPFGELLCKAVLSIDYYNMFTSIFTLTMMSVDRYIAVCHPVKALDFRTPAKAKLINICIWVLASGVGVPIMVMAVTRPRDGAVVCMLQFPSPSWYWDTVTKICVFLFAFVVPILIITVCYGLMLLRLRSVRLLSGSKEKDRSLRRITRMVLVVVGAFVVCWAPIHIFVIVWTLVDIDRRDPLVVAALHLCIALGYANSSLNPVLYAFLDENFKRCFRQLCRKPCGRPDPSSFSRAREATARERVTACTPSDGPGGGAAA
Mu-type opioid receptor, sequence (P35372 whole entry): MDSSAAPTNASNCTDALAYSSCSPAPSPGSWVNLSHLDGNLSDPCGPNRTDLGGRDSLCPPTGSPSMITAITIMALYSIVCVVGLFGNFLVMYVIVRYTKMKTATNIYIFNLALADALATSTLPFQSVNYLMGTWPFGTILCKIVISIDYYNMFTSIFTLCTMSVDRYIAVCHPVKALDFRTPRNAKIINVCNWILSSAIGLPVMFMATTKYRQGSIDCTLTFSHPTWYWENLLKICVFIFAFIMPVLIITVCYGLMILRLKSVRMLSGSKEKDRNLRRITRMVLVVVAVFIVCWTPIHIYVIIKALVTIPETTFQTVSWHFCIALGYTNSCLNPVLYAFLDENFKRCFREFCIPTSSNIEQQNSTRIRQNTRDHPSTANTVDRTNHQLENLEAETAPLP
Sigma non-opioid intracellular receptor 1, sequence (Q9R0C9 whole entry): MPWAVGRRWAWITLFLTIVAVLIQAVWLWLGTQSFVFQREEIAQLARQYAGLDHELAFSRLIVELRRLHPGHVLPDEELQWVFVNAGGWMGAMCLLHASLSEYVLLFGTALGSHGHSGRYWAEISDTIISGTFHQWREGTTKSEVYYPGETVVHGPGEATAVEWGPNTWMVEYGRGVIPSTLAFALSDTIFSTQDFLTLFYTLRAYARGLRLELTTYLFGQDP
Kappa-type opioid receptor, sequence (P41145 whole entry): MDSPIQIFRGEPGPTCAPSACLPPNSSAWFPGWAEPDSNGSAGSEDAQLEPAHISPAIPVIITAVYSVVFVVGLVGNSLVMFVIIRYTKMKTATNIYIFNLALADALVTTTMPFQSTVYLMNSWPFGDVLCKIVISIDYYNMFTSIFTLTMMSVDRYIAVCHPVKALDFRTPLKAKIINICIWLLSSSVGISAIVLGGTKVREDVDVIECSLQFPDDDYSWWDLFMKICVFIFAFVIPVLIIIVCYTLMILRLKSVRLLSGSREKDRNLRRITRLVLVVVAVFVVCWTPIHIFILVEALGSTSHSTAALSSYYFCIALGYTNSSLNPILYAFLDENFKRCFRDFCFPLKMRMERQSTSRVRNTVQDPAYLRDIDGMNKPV

Consider `CN(CCCc1ccccc1)[C@H]1CCCC[C@@H]1O`, for which the values for the Ki in experiment [1], in experiment [2] and in experiment [3] were 0.019 µM, over 10 µM and over 10 µM, respectively.

Consider `CN(C)[C@H]1CCCC[C@@H]1OC/C=C/c1ccccc1`, for which the Ki in experiment [1] is 0.0046 µM; in experiment [2] it was over 10 µM; in experiment [3], over 10 µM; on Mu-type opioid receptor, 4.2 µM.

Turning to `CN(CCCc1ccccc1)[C@H]1CCCC[C@@H]1OCCCc1ccccc1`, the inhibitory constant (Ki) in experiment [1] worked out at 0.79 µM; in experiment [2], 2.2 µM; in experiment [3], 6.2 µM; at Mu-type opioid receptor, 3.1 µM.

For the compound `CN(CCc1ccccc1)[C@H]1CCCC[C@@H]1O`, the inhibition constant Ki in experiment [1] was 0.12 µM; in experiment [2], over 10 µM; in experiment [3], over 10 µM; on Mu-type opioid receptor, over 10 µM.

`CN(C)[C@H]1CCCC[C@@H]1OCCCc1ccccc1`: the Ki is 0.059 µM in experiment [1], over 10 µM in experiment [2], over 10 µM in experiment [3] and 2.3 µM on Mu-type opioid receptor.

Turning to `CN(CCc1ccccc1)[C@H]1CCCC[C@@H]1OCCCc1ccccc1`, the inhibition constant Ki in experiment [1] is 0.084 µM; in experiment [3], over 10 µM; at Mu-type opioid receptor, 1.6 µM.

By Ki is commonly meant a dissociation constant, usually derived from enzyme kinetics or from competition with a known ligand.
